Data set [1] has as its system L6. In words: Increase in glucose uptake in rat L6 cells at 6 uM pre-treated with compound for 30 mins using 2-deoxy-D-[1,2-3H]glucose and measured after 2 hrs by liquid scintillation counting method. The data set is classed as functional. The gist of the method: (§1)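 L6 myotubes exposed to compound for 2 h at 1.5, 3, 6, 12 or 24 μM; 2-deoxyglucose uptake expressed as fold over untreated control; 3 μM (−)-arctigenin run alongside as positive control; mean ± SEM of 3 independent experiments.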

Data set [2] deals with L6. In words: Increase in glucose uptake in rat L6 cells at 6 uM pre-treated with compound for 30 mins using 2-deoxy-D-[1,2-3H]glucose and measured after 2 hrs […] by liquid scintillation counting method. The data set is classed as functional. The gist of the method: as §1
Data set [3] has as its system L6. Put plainly: Ratio of glucose uptake in rat L6 cells at 6 uM after 2 hrs to glucose uptake in rat L6 cells at 6 uM after 2 hrs in presence of 3 uM (-)-arctigenin. The data set is classed as functional. In a few lines: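 Glucose uptake in L6 myotubes after 2 h compound exposure divided by uptake with the 3 μM (−)-arctigenin positive control run in parallel.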

In data set [4] the test system is L6. In words: Induction of depolarization of mitochondrial membrane potential in rat L6 cells incubated for 10 mins by fluorescence based assay. The class given is functional, cell-based. The gist of the method: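 L6 myotubes treated 10 min over a concentration series; mitochondrial membrane potential (Δψm) depolarization measured; mean ± SEM, n = 3 independent experiments.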

Data set [5] has as its system L6. In words: Increase in glucose uptake in rat L6 cells pre-treated with compound for 30 mins using 2-deoxy-D-[1,2-3H]glucose and measured after 2 hrs in presence of 10 uM AMPK inhibitor compound-C by liquid scintillation counting method. The class given is functional, cell-based. In a few lines: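 L6 myotube 2-deoxyglucose uptake after compound exposure, tested with and without the AMPK inhibitor compound C; mean ± SEM, n = 3 independent experiments.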

The subject of data set [6] is L6. In words: Induction of fatty acid oxidation in rat L6 cells at 6 uM using [9,10-3H(N)]-palmitic acid incubated for 2 hrs. The class given is functional, cell-based. The gist of the method:
(§2)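 Fatty acid oxidation measured in L6 myotubes after compound treatment, also with compound C to block AMPK; mean ± SEM, n = 3 independent experiments.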

The subject of data set [7] is L6. Put plainly: Induction of fatty acid oxidation in rat L6 cells at 3 uM using [9,10-3H(N)]-palmitic acid incubated for 2 hrs. The data set is classed as functional, cell-based. The gist of the method:
as §2

Data set [8] concerns L6. Put plainly: Induction of fatty acid oxidation in rat L6 cells using [9,10-3H(N)]-palmitic acid incubated for 2 hrs in presence of AMPK inhibitor compound-C. The class given is functional, cell-based. In a few lines: as §2
Data set [9] can be described thus: Tmax in ob/ob mouse at 50 mg/kg, ip measured after 0.5 to 24 hrs. The data set is classed as ADME, organism-based. The settings on record: in vivo.
Data set [10] in a line: Cmax in ob/ob mouse at 50 mg/kg, ip measured after 0.5 to 24 hrs. The class given is ADME, organism-based. More on the design: dose 50 mg/kg, route intraperitoneal. Conditions: in vivo.
The nature of data set [11]: AUC (0 to t) in ob/ob mouse at 50 mg/kg, ip measured after 0.5 to 24 hrs. The class given is ADME, organism-based. Conditions: in vivo. More on the design: dose 50 mg/kg, time upper 24 hr, time lower 0.5 hr, route intraperitoneal.
Data set [12] concerns Mus musculus. In words: Reduction in respiratory exchange ratio in ob/ob mouse at 50 mg/kg, ip measured at 6 min intervals […] at 23 degC by indirect calorimetry. The class given is functional, organism-based.
In data set [13] the test system is Mus musculus. Put plainly: Antidiabetic activity in ob/ob mouse assessed as reduction in body weight at 50 mg/kg, ip bid for 23 days measured on day 3. The class given is functional, organism-based. The gist of the method:
(§3)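 ob/ob mice given 50 mg/kg intraperitoneally or vehicle twice daily for 23 d; body weight and food intake recorded regularly, fed and fasting blood glucose measured throughout, serum triacylglycerol, cholesterol and NEFA measured at end of treatment; mean ± SEM, n = 6–8 mice, compared with vehicle group.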

Data set [14] deals with Mus musculus. Put plainly: Toxicity in ob/ob mouse assessed as effect on feeding behavior at 50 mg/kg, ip bid for 23 days. The data set is classed as organism-based. Conditions: in vivo, 552 h. The gist of the method:
as §3

Data set [15] relates to Mus musculus. In words: Antidiabetic activity in ob/ob mouse assessed as reduction in fed glucose levels at 50 mg/kg, ip bid for 12 days. The data set is classed as functional. More on the design: scale not given: the % may be the effect or the level left. The gist of the method: as §3
The subject of data set [16] is Mus musculus. In words: Antidiabetic activity in ob/ob mouse assessed as reduction in fasting blood glucose levels at 50 mg/kg, ip bid for 12 days. The class given is functional. More on the design: scale not given: the % may be the effect or the level left. In a few lines: as §3
Data set [17] relates to Mus musculus. Put plainly: Antidiabetic activity in ob/ob mouse assessed as effect on serum triglyceride levels at 50 mg/kg, ip bid for 23 days. The data set is classed as functional, organism-based. In a few lines: as §3
Data set [18] has as its system Mus musculus. Put plainly: Antidiabetic activity in ob/ob mouse assessed as reduction in total cholesterol levels at 50 mg/kg, ip bid for 23 days. The class given is functional. More on the design: scale not given: the % may be the effect or the level left. In a few lines: as §3
For data set [19], the system named is Mus musculus. In words: Antidiabetic activity in ob/ob mouse assessed as reduction in NEFA levels at 50 mg/kg, ip bid for 23 days. The data set is classed as functional. More on the design: scale not given: the % may be the effect or the level left. In a few lines:
as §3

From ChEMBL document CHEMBL3576806, “Design and synthesis of novel arctigenin analogues for the amelioration of metabolic disorders” (ACS Med Chem Lett, 2015) come the findings set out here.

Activity calls are given as the source filed them. The rule behind the calls is not given here.

In the case of `COc1ccc(CC2COC(=O)C2Cc2ccc(Cl)cc2)cc1OC` (racemic), the Activity in data set [1] is 173.7%; in data set [2], 185.5%; in [4], “Dose-dependent effect”; in data set [14] it was “Non-toxic”; in data set [15] it was 27.7%; in data set [16], 27.3%. For the same compound, the Activity in [18] stood at 22.4%; in [19], 10%. Further, the Ratio in data set [3] is recorded as 0.936. Also, the outcome in data set [5], in data set [8] and in data set [17] was inactive. Besides, the result in data set [6], in [7], in data set [12] and in data set [13] was Active. Moreover, in [9], the time to peak (Tmax) was 30 min. In [10], this compound returned a Cmax of 508 ng/mL. In data set [11], the AUC(0-t) amounted to 1880 ng·h/mL.

What is called Tmax is the time at which the peak concentration occurs. A word on the Cmax: it is the peak of the concentration-time curve. In general, AUC(0-t) refers to exposure summed from dosing to a finite time, without extrapolation to infinity.
